Here are results for one compound from ChEMBL document CHEMBL1133526, “Molecular simplification of 1,4-diazabicyclo[4.3.0]nonan-9-ones gives piperazine derivatives that maintain high nootropic activity” (2000).

Holding throughout (format): functional
Assay [1] deals with Mus musculus. Description: Nootropic effect of the compound, when administered subcutaneously, on mouse passive Avoidance test, using Scopolamine as Amnesic drug on 1 st day.
Assay [2] relates to Mus musculus. Description: Nootropic effect of the compound, when administered subcutaneously, on mouse passive Avoidance test, using Scopolamine as Amnesic drug on 2 nd day; dose is limited by solubility problems. An outline of the steps: (§1)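 Mouse passive avoidance test using a light/dark box. Entering the dark side drops the mouse 40 cm into 10 °C water. Training is on day 1 and retention 24 h later. Test drug is given sc 20 min before training, in saline or DMSO/H2O vehicle. […] Mice not entering within 60 s are excluded. Retention latency is capped at 120 s. Δ = day 2 − day 1 latency.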

The subject of assay [3] is Mus musculus. The assay can be described thus: Minimum effective dose administered subcutaneously in mouse, activity given with reference to piracetam. The settings on record: Mus musculus, sc; read-out: MED. In short, it runs like this:
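Mouse passive avoidance with scopolamine-induced amnesia (1.5 mg/kg ip after training; 40 cm fall into 10 °C water as punishment). Compounds are given sc in 1:10 dilution steps 20 min before training, in saline or DMSO/H2O. […] Piracetam is the ip reference.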

The species named for assay [4] is Mus musculus. The assay can be described thus: Change in entry latency expressed as [(entry latency on day 2)-(entry latency on day 1)]. An outline of the steps:
as §1

In the case of `CC(=O)N1CCN(C(=O)c2ccccc2)CC1`, the Entry latency is given as 11.3 s in the assay with Mus musculus [1] and 119 s with Mus musculus [2]. For the same compound, in the assay on Mus musculus [3], the minimal effective dose was 10 mg/kg. Also, the “Change in entry latency” value in the assay filed under Mus musculus [4] was 107.7 s.
